Laboratory results published in ChEMBL document CHEMBL3046169, “Synthesis and bioactivity study of 2-acylamino-substituted N'-benzylbenzohydrazide derivatives” (2012).
Converted amounts (≈) assume the structure as drawn. The source made the active and inactive calls. The calls are words filed in the database; no cut-off is given here.

Experiments:
Tetranychus cinnabarinus [1] = assay: Pesticidal activity against Tetranychus cinnabarinus (carmine spider mite) third- instar larvae grown on Phaseolus vulgaris leaves assessed as pest mortality at 25 mg/L measured 48 hr post compound exposure; type: functional
Summary of the method: (§1)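 More than 20 third-instar mite larvae on Phaseolus vulgaris leaves dipped 5 s in compound solutions (water with 0.05% Triton X-100), excess liquor removed. Larvae held at 25 ± 1 °C in illumination box; mortality read at 48 h. Primary screen at 600 mg L⁻¹, follow-up at 400, 200, 100, 50 and 25 mg L⁻¹ with LC50 calculated. Triplicate tests.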

Tetranychus cinnabarinus [2] = assay: Pesticidal activity against Tetranychus cinnabarinus (carmine spider mite) third- instar larvae grown on Phaseolus vulgaris leaves assessed as pest mortality measured 48 hr post compound exposure; type: functional; summary of the method: as §1
Tetranychus cinnabarinus [3] = assay: Pesticidal activity against Tetranychus cinnabarinus (carmine spider mite) third- instar larvae grown on Phaseolus vulgaris leaves assessed as pest mortality at 200 mg/L measured 48 hr post compound exposure; type: functional; summary of the method: as §1
Tetranychus cinnabarinus [4] = assay: Pesticidal activity against Tetranychus cinnabarinus (carmine spider mite) third- instar larvae grown on Phaseolus vulgaris leaves assessed as pest mortality at 100 mg/L measured 48 hr post compound exposure; type: functional; summary of the method: as §1
Tetranychus cinnabarinus [5] = assay: Pesticidal activity against Tetranychus cinnabarinus (carmine spider mite) third- instar larvae grown on Phaseolus vulgaris leaves assessed as pest mortality at 50 mg/L measured 48 hr post compound exposure; type: functional; summary of the method: as §1
Tetranychus cinnabarinus [6] = assay: Pesticidal activity against Tetranychus cinnabarinus (carmine spider mite) third- instar larvae grown on Phaseolus vulgaris leaves assessed as pest mortality at 400 mg/L measured 48 hr post compound exposure; type: functional; summary of the method: as §1
Tetranychus cinnabarinus [7] = assay: Pesticidal activity against Tetranychus cinnabarinus (carmine spider mite) third- instar larvae grown on Phaseolus vulgaris leaves assessed as pest mortality at 600 mg/L measured 48 hr post compound exposure; type: functional; summary of the method: as §1
Plutella xylostella = assay: Pesticidal activity against Plutella xylostella (diamondback moth) second-instar larvae grown on cruciferous vegetables leaves leaves as pest mortality at 600 mg/L measured 48 hr post compound exposure; type: functional
Summary of the method: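 Over 20 second-instar larvae on cruciferous vegetable leaves dipped 5 s in compound diluted in distilled water containing 0.05% Triton X-100, excess liquid removed. Kept in illumination box at 25 ± 1 °C; mortality recorded 48 h after treatment. Each test in triplicate.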

Aphis gossypii = assay: Pesticidal activity against Aphis gossypii (cotton aphid) third-instar nymphae grown on tender Hibiscus syriacus leaves assessed as pest mortality at 600 mg/L measured 24 hr post compound exposure; type: functional; conditions: in Hibiscus syriacus
Summary of the method: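 Leaf-dip bioassay: over 30 healthy apterous third-instar nymphs on tender Hibiscus syriacus leaves dipped 5 s in compound diluted in distilled water with 0.05% Triton X-100, excess fluid removed. Held in illumination box at 25 ± 1 °C; mortality scored after 24 h. Tests in triplicate.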

Tetranychus cinnabarinus [8] = assay: Pesticidal activity against Tetranychus cinnabarinus (carmine spider mite) third- instar larvae grown on Phaseolus vulgaris leaves assessed as reduction in larval movement at 25 to 400 mg/L measured 1 hr post compound exposure; type: functional, organism-based
Summary of the method: (§2)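 Mite larvae (>20 third-instar on Phaseolus vulgaris leaves) leaf-dipped 5 s in compound at 400, 200, 100, 50 or 25 mg L⁻¹ in water with 0.05% Triton X-100, kept at 25 ± 1 °C. Movement of larvae observed at 1 h; corpse colour change to black observed at 48 h after treatment.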

Tetranychus cinnabarinus [9] = assay: Pesticidal activity against Tetranychus cinnabarinus (carmine spider mite) third- instar larvae grown on Phaseolus vulgaris leaves assessed as conversion of corpus colour to black at 25 to 400 mg/L measured 48 hr post compound exposure; type: functional, organism-based; summary of the method: as §2

SMILES | mortality at 600 µg/mL (Tetranychus cinnabarinus [7]) | mortality at 600 µg/mL (Plutella xylostella) | mortality at 600 µg/mL (Aphis gossypii) | also measured
CC(C)(C)c1ccc(CSc2cnn(C(C)(C)C)c(=O)c2Cl)cc1 [PYRIDABEN] |  |  |  | mortality at 25 µg/mL (Tetranychus cinnabarinus [1]): 97.7%; LC50 (Tetranychus cinnabarinus [2]): 5.5 mg/L (≈ 15.1 µM); mortality at 200 µg/mL (Tetranychus cinnabarinus [3]): 100%; mortality at 100 µg/mL (Tetranychus cinnabarinus [4]): 100%; mortality at 50 µg/mL (Tetranychus cinnabarinus [5]): 100%; mortality at 400 µg/mL (Tetranychus cinnabarinus [6]): 100%
Cc1cc(Br)cc(C(=O)NNCc2cccc(C(F)(F)F)c2)c1NC(=O)C(C)(C)CCl | 72.7% | 52% | 78.6% | 
Cc1cc(Cl)cc(C(=O)NNCc2cccc(C(F)(F)F)c2)c1NC(=O)C(C)(C)CCl | 61.8% | 52% | 5.1% | 
Cc1cc(Br)cc(C(=O)NNCc2ccc(Cl)nc2)c1NC(=O)CC(C)(C)C | 23.4% | 40% | 25.9% | 
Cc1cc(Cl)cc(C(=O)NNCc2ccccc2)c1NC(=O)CC(C)(C)C | 70.1% | 94% | 70.4% | 
Cc1cc(Cl)cc(C(=O)NNCc2ccc(F)cc2)c1NC(=O)C(C)(C)CCl | 67% | 64% | 81.5% | 
Cc1cc(Cl)cc(C(=O)NNCc2ccc(F)cc2)c1NC(=O)C(C)(C)C | 73.8% | 88% | 41.5% | 
Cc1cc(Br)cc(C(=O)NNCc2ccccc2Cl)c1NC(=O)C(C)(C)CCl | 95.7% | 76% | 8.5% | mortality at 25 µg/mL (Tetranychus cinnabarinus [1]): 36.5%; LC50 (Tetranychus cinnabarinus [2]): 51.7 mg/L (≈ 106 µM); Activity (Tetranychus cinnabarinus [8]): Active; mortality at 200 µg/mL (Tetranychus cinnabarinus [3]): 83.6%; mortality at 100 µg/mL (Tetranychus cinnabarinus [4]): 62.6%; mortality at 50 µg/mL (Tetranychus cinnabarinus [5]): 44.9%; mortality at 400 µg/mL (Tetranychus cinnabarinus [6]): 89.6%; Activity (Tetranychus cinnabarinus [9]): Active
Cc1cccc(C(=O)NNCc2cccc(C(F)(F)F)c2)c1NC(=O)C(C)(C)C | 46.8% | 64% | 75% | 
Cc1cc(Br)cc(C(=O)NNCc2ccc(Cl)nc2)c1NC(=O)C(C)(C)CCl | 55.8% | 52% | 33.3% | 
Cc1cc(Cl)cc(C(=O)NNCc2ccc(Cl)cc2Cl)c1NC(=O)CC(C)(C)C | 88.8% | 88% | 62% | 
Cc1cc(Br)cc(C(=O)NNCc2ccccc2Cl)c1NC(=O)CC(C)(C)C | 11.6% | 76% | 88% | 
Cc1cccc(C(=O)NNCc2cccc(C(F)(F)F)c2)c1NC(=O)CC(C)(C)C | 57.9% | 40% | 94.2% | 
CC(C)(C)C(=O)Nc1ccc(Cl)cc1C(=O)NNCc1ccc(F)cc1 | 73.8% |  | 91.3% | 
Cc1cc(Cl)cc(C(=O)NNCc2ccc(Cl)nc2)c1NC(=O)C(C)(C)CCl | 47.1% | 16% | 30.6% | 
Cc1cc(Br)cc(C(=O)NNCc2cccc(C(F)(F)F)c2)c1NC(=O)CC(C)(C)C | 100% | 40% | 18.7% | mortality at 25 µg/mL (Tetranychus cinnabarinus [1]): 26%; LC50 (Tetranychus cinnabarinus [2]): 89.8 mg/L (≈ 179 µM); Activity (Tetranychus cinnabarinus [8]): Active; mortality at 200 µg/mL (Tetranychus cinnabarinus [3]): 64.4%; mortality at 100 µg/mL (Tetranychus cinnabarinus [4]): 43.3%; mortality at 50 µg/mL (Tetranychus cinnabarinus [5]): 38.4%; mortality at 400 µg/mL (Tetranychus cinnabarinus [6]): 93.3%; Activity (Tetranychus cinnabarinus [9]): Active
Cc1cc(Br)cc(C(=O)NNCc2ccc(Cl)cc2Cl)c1NC(=O)C(C)(C)C | 77% | 34% | 90.2% | 
Cc1cc(Br)cc(C(=O)NNCc2cccc(C(F)(F)F)c2)c1NC(=O)C(C)(C)C | 19.8% | 16% | 54.2% | 
Cc1cc(Cl)cc(C(=O)NNCc2ccc(Cl)cc2Cl)c1NC(=O)C(C)(C)CCl | 73.8% |  | 42.3% | 
Cc1cccc(C(=O)NNCc2ccccc2Cl)c1NC(=O)C(C)(C)C | 5.9% | 64% | 92.2% | 
Cc1cccc(C(=O)NNCc2ccc(Cl)cc2Cl)c1NC(=O)C(C)(C)C | 52.9% | 50% | 89.4% | 
Cc1cc(Br)cc(C(=O)NNCc2ccccc2)c1NC(=O)CC(C)(C)C | 78.1% | 22% | 96.6% | 

SMILES | mortality at 600 µg/mL (Tetranychus cinnabarinus [7]) | mortality at 600 µg/mL (Plutella xylostella) | mortality at 600 µg/mL (Aphis gossypii) | also measured
Cc1cc(Br)cc(C(=O)NNCc2ccc(Cl)nc2)c1NC(=O)C(C)(C)C | 19.3% | 64% | 96.2% | 
Cc1cc(Br)cc(C(=O)NNCc2ccccc2)c1NC(=O)C(C)(C)CCl | 20.3% | 52% | 84.6% | 
Cc1cc(Cl)cc(C(=O)NNCc2ccccc2F)c1NC(=O)C(C)(C)C | 80.5% | 76% | 38.9% | 
Cc1cccc(C(=O)NNCc2ccccc2Cl)c1NC(=O)C(C)(C)CCl | 46.7% | 22% | 68.8% | 
Cc1cc(Br)cc(C(=O)NNCc2ccccc2)c1NC(=O)C(C)(C)C | 64.9% | 50% | 86.1% | 
Cc1cc(Cl)cc(C(=O)NNCc2cccc(C(F)(F)F)c2)c1NC(=O)CC(C)(C)C | 77.2% | 76% | 58.3% | 
Cc1cc(Cl)cc(C(=O)NNCc2ccccc2)c1NC(=O)C(C)(C)CCl | 50.9% | 52% | 68.5% | 
Cc1cc(Cl)cc(C(=O)NNCc2ccccc2)c1NC(=O)C(C)(C)C | 92.5% | 34% | 52.4% | 
Cc1cc(Cl)cc(C(=O)NNCc2ccc(Cl)nc2)c1NC(=O)C(C)(C)C | 81.3% | 50% | 24.2% | 
CC(C)(C)CC(=O)Nc1ccc(Cl)cc1C(=O)NNCc1ccccc1F | 77.6% | 28% | 1.8% | 
Cc1cc(Cl)cc(C(=O)NNCc2ccccc2Cl)c1NC(=O)CC(C)(C)C | 100% | 52% | 65.5% | mortality at 25 µg/mL (Tetranychus cinnabarinus [1]): 38.4%; LC50 (Tetranychus cinnabarinus [2]): 27.9 mg/L (≈ 66.1 µM); Activity (Tetranychus cinnabarinus [8]): Active; mortality at 200 µg/mL (Tetranychus cinnabarinus [3]): 86.4%; mortality at 100 µg/mL (Tetranychus cinnabarinus [4]): 80.4%; mortality at 50 µg/mL (Tetranychus cinnabarinus [5]): 74.1%; mortality at 400 µg/mL (Tetranychus cinnabarinus [6]): 92.2%; Activity (Tetranychus cinnabarinus [9]): Active
Cc1cc(Cl)cc(C(=O)NNCc2ccc(Cl)cc2Cl)c1NC(=O)C(C)(C)C | 69% | 64% | 77.8% | 
Cc1cc(Cl)cc(C(=O)NNCc2ccccc2Cl)c1NC(=O)C(C)(C)CCl | 11% | 64% | 14.5% | 
Cc1cc(Cl)cc(C(=O)NNCc2ccccc2F)c1NC(=O)C(C)(C)CCl | 61.1% | 100% | 70.2% | 
Cc1cccc(C(=O)NNCc2ccccc2)c1NC(=O)C(C)(C)CCl | 79.3% | 52% | 95.6% | 
Cc1cc(Br)cc(C(=O)NNCc2ccccc2Cl)c1NC(=O)C(C)(C)C | 40.1% | 64% | 49.1% | 
Cc1cccc(C(=O)NNCc2ccccc2)c1NC(=O)C(C)(C)C | 16.7% | 52% | 62.3% | 
Cc1cccc(C(=O)NNCc2ccc(Cl)nc2)c1NC(=O)CC(C)(C)C | 19.3% | 100% | 65.5% | 
Cc1cc(Cl)cc(C(=O)NNCc2cccc(C(F)(F)F)c2)c1NC(=O)C(C)(C)C | 8.6% | 40% | 68.3% | 
CC(C)(C)C(=O)Nc1ccc(Cl)cc1C(=O)NNCc1cccc(C(F)(F)F)c1 | 73.8% | 28% | 28.9% | 
Cc1cc(Br)cc(C(=O)NNCc2ccc(Cl)cc2Cl)c1NC(=O)C(C)(C)CCl | 82.5% | 70% | 3.8% | 
